pIC50: −log10 of the molar value.
Experiments:
[1] = molecular target: Histone deacetylase (HDAC1 and HDAC2) (Homo sapiens, UniProt Q13547+Q92769); assay: Inhibition of HDAC1/2 in human HeLa cell nuclear extract using Boc-Lys (acetyl)-AMC as substrate preincubated for 30 mins before substrate addition measured after 20 mins by UV-vis spectrophotometer analysis; assay type: cell-based
[2] = Antitumor activity against human H7402 cells xenografted in mouse assessed as tumor increment ratio at 100 mg/kg/day, po for 16 days relative to control; assay type: functional
In short: (§1)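 Male athymic nude mice, 4-6 weeks old, inoculated subcutaneously in the right axilla with 6.88×10^7 H7402 cells. After 8 days, at about 140 mm³ mean tumor volume, mice were randomized to groups of seven. Daily gavage for 16 days; controls received an equal volume of PBS. Tumors were measured by caliper every three days, V=ab²/2. T/C% = treated RTV/control RTV, where RTV = Vt/V0. Two-tailed t test.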

Mus musculus [3] = assay: Toxicity in human H7402 cells xenografted mouse assessed as change in body weight at 100 mg/kg/day, po for 16 days; assay type: organism-based; settings: in vivo, 384 h
In short: (§2)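 H7402 subcutaneous xenograft in male athymic nude mice, seven per group, started once tumors reached about 140 mm³. Compound given daily by gavage for 16 days; controls received an equal volume of PBS. Body weight recorded every three days, and toxicity monitored during treatment.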

[4] = Antiproliferative activity against human H7402 cells after 48 hrs by MTT assay; assay type: functional, cell-based; settings: H7402, 48 h
In short: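 Cells kept in RPMI1640 with 10% FBS at 37 °C, 5% CO2. Seeded 5000 per well and allowed at least 4 h to settle, then exposed to a range of compound concentrations for 48 h. 1% MTT solution added for 4 h, formazan dissolved in DMSO over 15 min, OD read at 570 nm. Values are the mean of three experiments.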

Mus musculus [5] = assay: Toxicity in human H7402 cells xenografted mouse assessed as change in toxic effect at 100 mg/kg/day, po for 16 days; assay type: organism-based; settings: in vivo, 384 h; in short: as §2
K562 = assay: Antiproliferative activity against human K562 cells after 48 hrs by MTT assay; assay type: functional, cell-based; settings: K562, 48 h
Histone deacetylase 1 = Histone deacetylase 1 (Homo sapiens, UniProt Q13547); assay: Inhibition of HDAC1 (unknown origin) using Boc-Lys (acetyl)-AMC as substrate preincubated for 30 mins before substrate addition measured after 20 mins by UV-vis spectrophotometer analysis
Histone deacetylase 1, sequence (Q13547 whole entry): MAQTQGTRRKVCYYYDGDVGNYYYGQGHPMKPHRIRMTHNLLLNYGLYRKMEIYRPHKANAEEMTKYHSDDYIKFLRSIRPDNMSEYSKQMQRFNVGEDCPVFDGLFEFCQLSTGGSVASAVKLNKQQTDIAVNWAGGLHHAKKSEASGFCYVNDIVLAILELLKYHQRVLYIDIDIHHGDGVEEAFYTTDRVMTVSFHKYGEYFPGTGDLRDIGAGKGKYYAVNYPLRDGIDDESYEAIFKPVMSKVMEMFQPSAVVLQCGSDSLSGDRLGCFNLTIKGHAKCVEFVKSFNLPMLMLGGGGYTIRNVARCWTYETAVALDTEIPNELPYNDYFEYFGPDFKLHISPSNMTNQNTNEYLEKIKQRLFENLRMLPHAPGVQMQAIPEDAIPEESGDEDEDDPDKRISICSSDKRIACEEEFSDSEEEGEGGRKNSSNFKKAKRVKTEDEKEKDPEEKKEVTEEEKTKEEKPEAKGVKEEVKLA

HCT-116 = assay: Antiproliferative activity against human HCT116 cells after 48 hrs by MTT assay; assay type: functional, cell-based; settings: HCT-116, 48 h
PC-3 = assay: Antiproliferative activity against human PC3 cells after 48 hrs by MTT assay; assay type: functional, cell-based; settings: PC-3, 48 h
[6] = Antiproliferative activity against human ES2 cells after 48 hrs by MTT assay; assay type: functional, cell-based; settings: ES-2, 48 h
Mus musculus [7] = assay: Toxicity in human H7402 cells xenografted mouse assessed as change in body weight at 60 mg/kg/day, po for 16 days; assay type: organism-based; settings: in vivo, 384 h; in short: as §2
[8] = Antiproliferative activity against human KG1 cells after 48 hrs by MTT assay; assay type: functional, cell-based; settings: KG-1, 48 h
MCF7 = assay: Antiproliferative activity against human MCF7 cells after 48 hrs by MTT assay; assay type: functional, cell-based; settings: MCF7, 48 h
Mus musculus [9] = assay: Toxicity in human H7402 cells xenografted mouse assessed as change in toxic effect at 60 mg/kg/day, po for 16 days; assay type: organism-based; settings: in vivo, 384 h; in short: as §2
[10] = Antiproliferative activity against human 3AO cells after 48 hrs by MTT assay; assay type: functional, cell-based
U-937 = assay: Antiproliferative activity against human U937 cells after 48 hrs by MTT assay; assay type: functional, cell-based; settings: U-937, 48 h
[11] = Antitumor activity against human H7402 cells xenografted in mouse assessed as tumor increment ratio at 60 mg/kg/day, po for 16 days relative to control; assay type: functional; in short: as §1
[12] = molecular target: T1, Protein deacetylase HDAC6 (Homo sapiens, UniProt Q9UBN7); assay: Inhibition of HDAC6 (unknown origin) using Boc-Lys (acetyl)-AMC as substrate preincubated for 30 mins before substrate addition measured after 20 mins by UV-vis spectrophotometer analysis
T1 sequence (Q9UBN7 whole entry): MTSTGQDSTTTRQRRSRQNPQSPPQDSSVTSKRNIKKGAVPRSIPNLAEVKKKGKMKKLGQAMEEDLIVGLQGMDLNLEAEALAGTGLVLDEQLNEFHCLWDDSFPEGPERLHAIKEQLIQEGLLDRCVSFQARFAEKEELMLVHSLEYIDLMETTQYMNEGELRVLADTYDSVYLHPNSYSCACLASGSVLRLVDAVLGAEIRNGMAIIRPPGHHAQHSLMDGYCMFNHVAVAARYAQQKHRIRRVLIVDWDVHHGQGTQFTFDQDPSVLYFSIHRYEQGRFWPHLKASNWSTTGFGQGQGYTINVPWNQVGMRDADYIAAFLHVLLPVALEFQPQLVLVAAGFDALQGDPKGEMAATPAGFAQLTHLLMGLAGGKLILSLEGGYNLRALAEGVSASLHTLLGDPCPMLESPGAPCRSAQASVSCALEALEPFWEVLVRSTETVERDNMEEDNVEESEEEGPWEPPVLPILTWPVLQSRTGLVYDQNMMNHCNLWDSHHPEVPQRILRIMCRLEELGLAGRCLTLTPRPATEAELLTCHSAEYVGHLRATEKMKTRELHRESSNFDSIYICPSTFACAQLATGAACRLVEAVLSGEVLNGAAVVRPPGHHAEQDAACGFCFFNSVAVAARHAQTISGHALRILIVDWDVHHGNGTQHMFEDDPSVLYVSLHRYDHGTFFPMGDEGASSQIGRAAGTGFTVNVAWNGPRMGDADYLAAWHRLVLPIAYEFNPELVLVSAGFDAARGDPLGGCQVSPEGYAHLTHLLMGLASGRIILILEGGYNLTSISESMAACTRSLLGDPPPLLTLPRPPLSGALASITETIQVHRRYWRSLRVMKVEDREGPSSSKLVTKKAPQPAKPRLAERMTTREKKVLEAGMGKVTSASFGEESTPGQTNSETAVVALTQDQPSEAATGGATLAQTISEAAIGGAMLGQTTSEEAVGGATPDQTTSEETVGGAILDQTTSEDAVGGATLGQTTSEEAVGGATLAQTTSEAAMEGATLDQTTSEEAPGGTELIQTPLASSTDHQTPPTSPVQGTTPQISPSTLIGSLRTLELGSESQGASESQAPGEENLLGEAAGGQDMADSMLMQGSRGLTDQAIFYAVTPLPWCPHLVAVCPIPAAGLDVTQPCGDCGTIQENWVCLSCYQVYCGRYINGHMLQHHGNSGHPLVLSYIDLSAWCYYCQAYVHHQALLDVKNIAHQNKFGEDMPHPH

MDA-MB-231 = assay: Antiproliferative activity against human MDA-MB-231 cells after 48 hrs by MTT assay; assay type: functional, cell-based; settings: MDA-MB-231, 48 h
Histone deacetylase 3 = Histone deacetylase 3 (Homo sapiens, UniProt O15379); assay: Inhibition of HDAC3 (unknown origin) using Boc-Lys (acetyl)-AMC as substrate preincubated for 30 mins before substrate addition measured after 20 mins by UV-vis spectrophotometer analysis
Histone deacetylase 3, sequence (O15379 whole entry): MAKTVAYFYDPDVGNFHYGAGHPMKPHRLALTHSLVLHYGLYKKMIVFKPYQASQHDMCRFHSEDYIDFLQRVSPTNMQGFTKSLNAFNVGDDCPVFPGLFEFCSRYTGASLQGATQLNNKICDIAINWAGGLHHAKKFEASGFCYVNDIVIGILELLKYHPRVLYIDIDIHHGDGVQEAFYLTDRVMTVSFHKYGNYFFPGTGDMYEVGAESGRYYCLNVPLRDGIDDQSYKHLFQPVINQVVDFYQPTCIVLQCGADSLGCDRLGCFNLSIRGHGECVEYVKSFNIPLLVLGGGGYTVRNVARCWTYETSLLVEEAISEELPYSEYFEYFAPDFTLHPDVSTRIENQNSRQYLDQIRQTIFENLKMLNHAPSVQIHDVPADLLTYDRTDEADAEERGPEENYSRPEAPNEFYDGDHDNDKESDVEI

HEL = assay: Antiproliferative activity against human HEL cells after 48 hrs by MTT assay; assay type: functional, cell-based
HeLa = assay: Antiproliferative activity against human HeLa cells after 48 hrs by MTT assay; assay type: functional, cell-based

| SMILES | IC50 [1] | pIC50 [4] | pIC50 (K562) | pIC50 (HCT-116) | pIC50 (PC-3) | pIC50 [6] | pIC50 [8] | pIC50 (MCF7) | pIC50 [10] | pIC50 (U-937) | pIC50 (MDA-MB-231) | pIC50 (HEL) | pIC50 (HeLa) | also measured |
| --- | --- | --- | --- | --- | --- | --- | --- | --- | --- | --- | --- | --- | --- | --- |
| O=C(CN1C(=O)C2(OCCO2)c2ccccc21)Nc1ccc(C(=O)NO)cc1 | 0.31 µM | – | – | – | – | – | – | – | – | – | – | – | – | – |
| O=C(CCCCCNC(=O)CN1C(=O)C2(OCCO2)c2cc(Br)ccc21)NO | 0.67 µM | – | – | – | – | – | – | – | – | – | – | – | – | – |
| O=C(CNC(=O)CN1C(=O)C2(OCCO2)c2cc(Br)ccc21)NO | > 50 µM | – | – | – | – | – | – | – | – | – | – | – | – | – |
| O=C(CCCCCCC(=O)Nc1ccccc1)NO [VORINOSTAT] | – | 5.00 | – | – | – | – | – | – | – | – | – | – | – | T/C [2]: 75.53%; Activity (Mus musculus [3]): Non-toxic; Activity (Mus musculus [5]): Non-toxic |
| O=C(/C=C/c1ccc(NC(=O)CN2C(=O)C3(OCCO3)c3cc(Br)ccc32)cc1)NO | 0.22 µM | – | – | – | – | – | – | – | – | – | – | – | – | – |
| O=C(CN1C(=O)C2(OCCCO2)c2cc(Br)ccc21)Nc1ccc(C(=O)O)cc1 | > 50 µM | – | – | – | – | – | – | – | – | – | – | – | – | – |
| COC(=O)c1ccc(NC(=O)CN2C(=O)C3(OCCCO3)c3cc(Br)ccc32)cc1 | > 50 µM | – | – | – | – | – | – | – | – | – | – | – | – | – |
| O=C(CN1C(=O)C2(OCCO2)c2cc(Cl)ccc21)Nc1ccc(C(=O)NO)cc1 | 0.37 µM | – | – | – | – | – | – | – | – | – | – | – | – | – |
| O=C(CCN1C(=O)C2(OCCCO2)c2cc(Br)ccc21)Nc1ccc(C(=O)NO)cc1 | 0.01013 µM | 5.27 | 6.74 | 5.90 | 5.72 | 5.55 | 6.49 | 4.28 | 5.49 | 6.85 | 4.00 | 6.48 | 5.55 | pIC50 (Histone deacetylase 1): 6.70; Activity (Mus musculus [7]): Non-toxic; Activity (Mus musculus [9]): Non-toxic; T/C [11]: 62.5%; pIC50 [12]: 6.90; pIC50 (Histone deacetylase 3): 7.60 |
| O=C(CCCNC(=O)CN1C(=O)C2(OCCO2)c2cc(Br)ccc21)NO | 0.92 µM | – | – | – | – | – | – | – | – | – | – | – | – | – |
| O=C(CN1C(=O)C2(OCCO2)c2cc(F)ccc21)Nc1ccc(C(=O)NO)cc1 | 0.19 µM | – | – | – | – | – | – | – | – | – | – | – | – | – |
| O=C(CN1C(=O)C2(OCCO2)c2cc([N+](=O)[O-])ccc21)Nc1ccc(C(=O)NO)cc1 | > 50 µM | – | – | – | – | – | – | – | – | – | – | – | – | – |
| O=C(CN1C(=O)C2(OCCCCO2)c2cc(Cl)ccc21)Nc1ccc(C(=O)NO)cc1 | 0.0373 µM | 5.27 | 5.14 | 4.37 | 4.94 | 4.60 | 5.00 | 4.60 | 4.63 | 5.83 | 4.44 | 5.89 | 4.44 | – |
| O=C(CN1C(=O)C2(OCCO2)c2cc(Br)ccc21)Nc1ccc(C(=O)NO)cc1 | 0.12 µM | – | – | – | – | – | – | – | – | – | – | – | – | – |
| Cc1ccc2c(c1)C1(OCCO1)C(=O)N2CC(=O)Nc1ccc(C(=O)NO)cc1 | 0.28 µM | – | – | – | – | – | – | – | – | – | – | – | – | – |
| O=C(CN1C(=O)C2(OCCCCO2)c2cc(Br)ccc21)Nc1ccc(C(=O)NO)cc1 | 0.0216 µM | 6.12 | 5.41 | 4.10 | 4.75 | 5.44 | 5.26 | 5.21 | 4.57 | 6.18 | 4.62 | 6.19 | < 4.30 | – |
| O=C(CN1C(=O)C2(OCCCO2)c2cc(Cl)ccc21)Nc1ccc(C(=O)NO)cc1 | 0.0344 µM | 5.33 | 5.27 | 4.38 | 4.66 | 5.00 | 5.04 | 4.55 | 4.91 | 5.68 | 4.24 | 5.90 | 4.95 | – |
| Nc1ccccc1NC(=O)c1ccc(NC(=O)CN2C(=O)C3(OCCCO3)c3cc(Br)ccc32)cc1 | 0.31 µM | 5.71 | 6.36 | 6.19 | 5.35 | 5.19 | 5.23 | 5.28 | 5.01 | 5.97 | 4.08 | – | 4.58 | – |
| O=C(CN1C(=O)C2(OCCCO2)c2cc(Br)ccc21)Nc1ccc(C(=O)NO)cc1 | 0.013 µM | 5.86 | 5.71 | 4.22 | 4.96 | 4.79 | 5.27 | 5.07 | 4.74 | 6.40 | 4.35 | 6.25 | 4.92 | – |
| O=C(CCCN1C(=O)C2(OCCCO2)c2cc(Br)ccc21)Nc1ccc(C(=O)NO)cc1 | 0.0194 µM | 6.24 | 6.41 | 5.96 | 5.10 | 5.22 | 6.38 | 4.86 | 4.67 | 6.66 | 3.90 | 6.47 | 4.65 | – |
